Square brackets hold non-standard residues; d marks the D form. Peptide text beside a SMILES is read from it. Nle = CCCC[C@H](N)C(=O)O
Assays:
Mu-type opioid receptor [1] = biological target: T1, Mu-type opioid receptor (Rattus norvegicus, UniProt P33535); experiment: Inhibition of [3H]DAGO binding to rat Opioid receptor mu 1
[2] = biological target: T2, Delta-type opioid receptor (Rattus norvegicus, UniProt P33533); experiment: Inhibition of [3H]DPDPE binding to Opioid receptor delta 1
Method in brief: (§1)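 Male Sprague-Dawley rat brain synaptosomes incubated with 0.62 pmol [3H]DPDPE in 50 mM HEPES pH 7.5, 5 mM MgCl2, 1 μM bestatin, bacitracin, 8% glycerol, soybean trypsin inhibitor, 100 μM PMSF; 2 h at 22 °C, duplicates. GF/C filtration, Tris-BSA washes, scintillation counting. 4-9 peptide concentrations over 2-3 log units, n = 3-8; Ki by Cheng-Prusoff.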

[3] = Opioid receptor delta selectivity was defined as the ratio between Ki(opioid receptor mu)/Ki(opioid receptor delta); format: protein assay
Mu-type opioid receptor [4] = biological target: T1, Mu-type opioid receptor; experiment: Compound was tested for its binding affinity against opioid receptor mu using [3H]DAGO as radioligand.
[5] = biological target: T2, Delta-type opioid receptor; experiment: Compound was tested for its binding affinity against opioid receptor delta using [3H]DPDPE as radioligand.; method in brief: as §1

T1 sequence (P33535 whole entry): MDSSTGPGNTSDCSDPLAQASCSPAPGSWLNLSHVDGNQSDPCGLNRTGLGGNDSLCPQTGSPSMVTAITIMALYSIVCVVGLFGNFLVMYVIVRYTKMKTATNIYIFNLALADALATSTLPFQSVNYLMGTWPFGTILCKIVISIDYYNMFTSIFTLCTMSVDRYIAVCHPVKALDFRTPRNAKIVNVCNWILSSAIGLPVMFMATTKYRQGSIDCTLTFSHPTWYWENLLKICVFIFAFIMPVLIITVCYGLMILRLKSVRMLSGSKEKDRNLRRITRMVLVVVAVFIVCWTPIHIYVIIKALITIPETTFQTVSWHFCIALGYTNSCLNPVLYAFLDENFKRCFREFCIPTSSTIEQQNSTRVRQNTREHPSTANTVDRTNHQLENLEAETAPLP
T2 sequence (P33533 whole entry): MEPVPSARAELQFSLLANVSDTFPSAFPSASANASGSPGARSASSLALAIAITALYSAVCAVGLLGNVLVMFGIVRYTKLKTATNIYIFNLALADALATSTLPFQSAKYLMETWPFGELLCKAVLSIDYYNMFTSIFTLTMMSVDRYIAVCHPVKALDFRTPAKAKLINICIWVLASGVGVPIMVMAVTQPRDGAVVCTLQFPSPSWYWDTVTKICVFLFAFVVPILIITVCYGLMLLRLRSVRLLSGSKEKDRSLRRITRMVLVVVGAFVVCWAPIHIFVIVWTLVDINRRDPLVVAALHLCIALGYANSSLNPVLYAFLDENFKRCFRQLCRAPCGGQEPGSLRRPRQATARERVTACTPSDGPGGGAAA

| Compound | Ki (Mu-type opioid receptor [1]) | Ki [2] | Selectivity [3] | Ki (Mu-type opioid receptor [4]) | Ki [5] |
| --- | --- | --- | --- | --- | --- |
| CSCC[C@H](NC(=O)[C@@H](CC(C)C)NC(=O)[C@H](Cc1ccccc1)NC(=O)[C@@H](CCSC)NC(=O)[C@@H](N)Cc1ccc(O)cc1)C(=O)N[C@@H](CC(=O)O)C(N)=O | 330 nM | 120 nM | – | – | – |
| CSCC[C@H](NC(=O)[C@H](CC(C)C)NC(=O)[C@H](Cc1ccccc1)NC(=O)[C@@H](CCSC)NC(=O)[C@@H](N)Cc1ccc(O)cc1)C(=O)N[C@@H](CC(=O)O)C(N)=O | 352 nM | 12.6 nM | – | – | – |
| CSCC[C@H](NC(=O)[C@H](CC(C)C)NC(=O)[C@H](Cc1ccccc1)NC(=O)[C@@H](CCSC)NC(=O)[C@@H](N)Cc1ccc(O)cc1)C(=O)N[C@H](CC(=O)O)C(N)=O | 267 nM | 9.46 nM | – | – | – |
| CSCC[C@H](NC(=O)[C@H](CC(C)C)NC(=O)[C@H](Cc1c[nH]cn1)NC(=O)[C@H](Cc1ccccc1)NC(=O)[C@@H](CCSC)NC(=O)[C@@H](N)Cc1ccc(O)cc1)C(=O)N[C@H](CC(=O)O)C(N)=O | 124 nM | 0.54 nM | – | – | – |
| CSCC[C@H](NC(=O)[C@H](CC(C)C)NC(=O)[C@H](Cc1ccccc1)NC(=O)[C@@H](C)NC(=O)[C@@H](N)Cc1ccc(O)cc1)C(=O)N[C@@H](CC(=O)O)C(N)=O | 567 nM | 13.9 nM | – | – | – |
| CSCC[C@@H](NC(=O)[C@H](CC(C)C)NC(=O)[C@H](Cc1c[nH]cn1)NC(=O)[C@H](Cc1ccccc1)NC(=O)[C@@H](CCSC)NC(=O)[C@@H](N)Cc1ccc(O)cc1)C(=O)N[C@@H](CC(=O)O)C(N)=O | 146 nM | 0.96 nM | – | – | – |
| CSCC[C@H](NC(=O)[C@H](CC(C)C)NC(=O)[C@H](Cc1ccccc1)NC(=O)[C@@H](CCSC)NC(=O)[C@H](N)Cc1ccc(O)cc1)C(=O)N[C@@H](CC(=O)O)C(N)=O | 7410 nM | 477 nM | – | – | – |
| CSCC[C@H](NC(=O)[C@H](CC(C)C)NC(=O)[C@@H](Cc1c[nH]cn1)NC(=O)[C@H](Cc1ccccc1)NC(=O)[C@@H](CCSC)NC(=O)[C@@H](N)Cc1ccc(O)cc1)C(=O)N[C@@H](CC(=O)O)C(N)=O | – | – | 178 | – | – |
| CSCC[C@H](NC(=O)[C@H](CC(C)C)NC(=O)[C@@H](Cc1ccccc1)NC(=O)[C@@H](CCSC)NC(=O)[C@@H](N)Cc1ccc(O)cc1)C(=O)N[C@@H](CC(=O)O)C(N)=O | 2250 nM | 742 nM | – | – | – |
| CSCC[C@H](NC(=O)[C@H](CC(C)C)NC(=O)[C@@H](Cc1cnc[nH]1)NC(=O)[C@H](Cc1ccccc1)NC(=O)[C@@H](CCSC)NC(=O)[C@@H](N)Cc1ccc(O)cc1)C(=O)N[C@@H](CC(=O)O)C(N)=O | – | – | – | 492 nM | 2.77 nM |
| CSCC[C@H](NC(=O)[C@H](CC(C)C)NC(=O)[C@H](Cc1c[nH]cn1)NC(=O)[C@H](Cc1ccccc1)NC(=O)[C@@H](CCSC)NC(=O)[C@@H](N)Cc1ccc(O)cc1)C(=O)N[C@@H](CC(=O)O)C(N)=O | – | – | 764 | – | – |
| CSCC[C@H](NC(=O)[C@H](CC(C)C)NC(=O)[C@H](Cc1c[nH]cn1)NC(=O)[C@@H](Cc1ccccc1)NC(=O)[C@@H](CCSC)NC(=O)[C@@H](N)Cc1ccc(O)cc1)C(=O)N[C@@H](CC(=O)O)C(N)=O | – | – | 59 | 2350 nM | 39.6 nM |
| CCCC[C@H](NC(=O)[C@@H](N)Cc1ccc(O)cc1)C(=O)N[C@@H](Cc1ccccc1)C(=O)N[C@@H](Cc1c[nH]cn1)C(=O)N[C@@H](CC(C)C)C(=O)N[C@@H](CCSC)C(=O)N[C@@H](CC(=O)O)C(N)=O (H-Y[Nle]FHLMD-NH2) | – | – | 272 | – | – |
| CSCC[C@H](NC(=O)[C@@H](CC(C)C)NC(=O)[C@H](Cc1c[nH]cn1)NC(=O)[C@H](Cc1ccccc1)NC(=O)[C@@H](CCSC)NC(=O)[C@@H](N)Cc1ccc(O)cc1)C(=O)N[C@@H](CC(=O)O)C(N)=O | 691 nM | 58.5 nM | – | – | – |
| CSCC[C@@H](NC(=O)[C@H](CC(C)C)NC(=O)[C@H](Cc1ccccc1)NC(=O)[C@@H](CCSC)NC(=O)[C@@H](N)Cc1ccc(O)cc1)C(=O)N[C@@H](CC(=O)O)C(N)=O | 407 nM | 25.8 nM | – | – | – |
| CSCC[C@H](NC(=O)[C@H](CC(C)C)NC(=O)[C@H](Cc1cnc[nH]1)NC(=O)[C@H](Cc1ccccc1)NC(=O)[C@@H](CCSC)NC(=O)[C@@H](N)Cc1ccc(O)cc1)C(=O)N[C@@H](CC(=O)O)C(N)=O [DELTORPHIN A] | – | – | – | 344 nM | 0.45 nM |
| CSCC[C@H](NC(=O)[C@H](CC(C)C)NC(=O)[C@H](Cc1c[nH]cn1)NC(=O)[C@H](Cc1ccccc1)NC(=O)[C@@H](CCSC)NC(=O)[C@H](N)Cc1ccc(O)cc1)C(=O)N[C@@H](CC(=O)O)C(N)=O | – | – | 14 | – | – |
| CSCC[C@H](NC(=O)[C@H](CC(C)C)NC(=O)[C@H](Cc1c[nH]cn1)NC(=O)[C@H](Cc1ccccc1)NC(=O)[C@@H](C)NC(=O)[C@@H](N)Cc1ccc(O)cc1)C(=O)N[C@@H](CC(=O)O)C(N)=O | – | – | 121 | 43.7 nM | 0.36 nM |
| CSCC[C@H](NC(=O)[C@H](CC(C)C)NC(=O)[C@H](Cc1cnc[nH]1)NC(=O)[C@H](Cc1ccccc1)NC(=O)[C@@H](CCSC)NC(=O)[C@H](N)Cc1ccc(O)cc1)C(=O)N[C@@H](CC(=O)O)C(N)=O | – | – | – | 7410 nM | 544 nM |

From ChEMBL document CHEMBL1125419, “Stereospecificity of amino acid side chains in deltorphin defines binding to opioid receptors” (J Med Chem, 1992)
